Bioassay records from PubChem.
KCNQ1 inh – inhibitors of human KCNQ1 potassium channel; CHO-K1 KCNQ1, FluxOR thallium flux fluorescence; stronger effect = higher value; B-score at 10 µM; actives 1.3% (n = 310,000); AID 2642;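 active = compounds whose thallium flux B-score, printed positive for inhibition, exceeds three library SD while starting fluorescence stays within three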;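 note: channel opened by potassium depolarization with thallium stimulus after 20 min compound exposure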
hERG protect – shields human hERG channel from block by proarrhythmic agents; actives 0.51% (n = 310,000); AID 1511; activation (rescue from dofetilide block), less the hit threshold, % at 10 µM; Q12809; CHO-hERG, FluxOR thallium flux, dofetilide IC70 present;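 active = activation above the mean of controls blocked by dofetilide plus 5 SD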;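 note: thallium influx through hERG after potassium depolarization seen as dye fluorescence rise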
Kir21 block – Kir2.1 (mouse) channel inhibition. HEK293-Kir2.1, FluxOR thallium flux fluorescence; stronger effect = lower value. B-score at 10 µM. actives 0.85% (n = 310,000);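 active = fluorescence ratio B-score at or below minus 3 SD of library scores, with starting-brightness B-score within 2 SD, cut at about -4.2 in these data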;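 note: channel flux triggered by added potassium and thallium sulfate stimulus; B-score of peak minus minimum fluorescence over baseline after thallium stimulus; more negative B-score means stronger Kir2.1 block with less thallium influx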
Target sequence (P35561 whole entry, looked up): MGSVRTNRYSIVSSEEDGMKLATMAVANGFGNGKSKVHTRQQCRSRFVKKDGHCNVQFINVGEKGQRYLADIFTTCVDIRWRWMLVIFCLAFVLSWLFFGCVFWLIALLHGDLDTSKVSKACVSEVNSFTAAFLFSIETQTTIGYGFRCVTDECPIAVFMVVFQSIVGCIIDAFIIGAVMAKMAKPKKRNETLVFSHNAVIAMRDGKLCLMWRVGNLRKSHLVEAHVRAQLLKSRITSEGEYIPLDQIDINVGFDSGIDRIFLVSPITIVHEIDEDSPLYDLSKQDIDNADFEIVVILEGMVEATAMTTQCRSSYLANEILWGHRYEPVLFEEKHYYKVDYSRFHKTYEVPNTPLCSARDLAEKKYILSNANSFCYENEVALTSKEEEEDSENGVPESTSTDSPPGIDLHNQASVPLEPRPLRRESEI
KCNK3 inh – human KCNK3 channel inhibition, primary screen; O14649; CHO-KCNK3 thallium flux, FluxOR fluorescence; stronger effect = lower value; B-score at 10 µM; actives 0.84% (n = 340,000); AID 602410;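 active = B-score under library mean minus 4 SD, starting fluorescence ratio at most library mean plus 5 SD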;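 note: more negative B-score means stronger inhibition of thallium flux through KCNK3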
KCNQ1 act – potentiators or activators of human KCNQ1 potassium channel | P51787 | CHO-K1 KCNQ1, thallium flux FluxOR fluorescence; stronger effect = higher value | B-score at 10 µM | actives 0.35% (n = 310,000);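 active = fluorescence ratio B-score, a plate-corrected score, at least three library SD, with initial intensity B-score within 5 SD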
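Medium – assay buffer, equal DMSO in all wells · Material – CHO-K1 cell line with stable KCNQ1 potassium channel expression · Signal – kinetic FluxOR thallium fluorescence, 10-s 1-Hz baseline, 110-s post-stimulus read · Compound – single concentration per compound, DMSO matched to controls · Schedule – 37 °C overnight plating, 90-min dark dye load, 20-min compound pretreatment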
KCNK9 inh – inhibitors of human KCNK9 two-pore domain potassium channel | HEK293 KCNK9, FluxOR thallium flux fluorescence; stronger effect = lower value | B-score at 10 µM | actives 1.2% (n = 310,000);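 active = ratio B-score over 3 SD below the library mean, with starting fluorescence within 5 SD of its mean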;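 note: negative B-score means less thallium flux so channel inhibition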
Starred values were filed as active, the others as inactive. Most compounds without a hit are left out; they make up all but 3.8% or so of the library.

Screening Cc1cccc(-c2noc(CCC(=O)N3CCN(c4cc(C)ccc4C)CC3)n2)c1 returned KCNK3 inh -9.8*.
For COc1cccc(-c2ccc(C#N)c(OC(=O)c3ccc(Cl)cc3)n2)c1 the results were KCNQ1 inh inactive, hERG protect -2, Kir21 block 0.11, KCNK3 inh inactive, KCNQ1 act inactive and KCNK9 inh inactive.
For Cc1ccc(C(=O)NNC(=S)Nc2cccc(Cl)c2Cl)cc1[N+](=O)[O-] the results were KCNQ1 inh 9*, hERG protect -10, Kir21 block -1.7, KCNK3 inh inactive, KCNQ1 act inactive and KCNK9 inh inactive.
O=[N+]([O-])c1ccc(-[n+]2ccc3ccccc3c2)c([N+](=O)[O-])c1 was read as KCNQ1 inh inactive, hERG protect -13, Kir21 block -4.7*, KCNK3 inh inactive, KCNQ1 act inactive and KCNK9 inh inactive.
Screening CC(=O)c1ccc(NC(=O)COC(=O)CCc2ccc(S(=O)(=O)N3CCOCC3)cc2)cc1 returned KCNQ1 inh inactive, hERG protect -3, Kir21 block 1.1, KCNK3 inh inactive, KCNQ1 act inactive and KCNK9 inh inactive.
Screening CN(C)c1ccc(-c2sc(Nc3ccccc3)n[n+]2-c2ccc(F)cc2)cc1 returned KCNQ1 inh inactive, hERG protect -44, Kir21 block -6.7, KCNK3 inh inactive, KCNQ1 act inactive and KCNK9 inh inactive.
NC(=O)CCN1CCN(CCOC2Cc3cc(Cl)ccc3Sc3ccccc32)CC1 (centres undefined) was read as KCNQ1 inh inactive, hERG protect -11, Kir21 block -6.4*, KCNK3 inh inactive, KCNQ1 act inactive and KCNK9 inh inactive.
O=[N+]([O-])c1ccc2nc(-c3ccc(Cl)cc3)n(OCc3ccccc3)c2c1 was read as KCNQ1 inh 6*, hERG protect -4, Kir21 block 0.19, KCNK3 inh inactive, KCNQ1 act inactive and KCNK9 inh inactive.
For C/C(=N\NC(=S)NCCc1ccccc1)c1ccc(C#N)cc1 the results were KCNQ1 inh inactive, hERG protect -7, Kir21 block -0.06, KCNK3 inh inactive, KCNQ1 act inactive and KCNK9 inh inactive.
For Cn1cccc1/C=C1/SC(=S)N(CC(=O)O)C1=O the results were KCNQ1 inh inactive, hERG protect -11, Kir21 block -0.67, KCNK3 inh inactive, KCNQ1 act inactive and KCNK9 inh inactive.
For O/N=C/C1=C(Cl)c2ccccc2CC1 the results were KCNQ1 inh inactive, hERG protect -14, Kir21 block -0.41, KCNK3 inh inactive, KCNQ1 act inactive and KCNK9 inh inactive.
CCCCOc1cccc(C(=O)Nc2ccc(S(=O)(=O)Nc3nnc(CC)s3)cc2)c1 was read as KCNQ1 inh inactive, hERG protect -25, Kir21 block -0.31, KCNK3 inh inactive, KCNQ1 act inactive and KCNK9 inh inactive.
For COc1cccc(-c2nn3c(-c4cc(C)[nH]n4)nnc3s2)c1 the results were KCNQ1 inh inactive, hERG protect 5.9*, Kir21 block -1.7, KCNK3 inh inactive, KCNQ1 act inactive and KCNK9 inh inactive.
For CC1CN(C(=S)NC(=O)c2ccc(Cl)cc2)CC(C)O1 (centres undefined) the results were KCNQ1 inh inactive, hERG protect 6.4*, Kir21 block 1.6, KCNK3 inh inactive, KCNQ1 act inactive and KCNK9 inh inactive.
Screening O=C(c1ccc(Cl)cc1)C1CCCN(Cc2cccn2-c2cccnc2)C1 (centres undefined) returned KCNQ1 inh inactive, hERG protect -8, Kir21 block -2.8, KCNK3 inh inactive, KCNQ1 act inactive and KCNK9 inh inactive.
Cc1ccc(CS(=O)(=O)c2ccc(C(=O)N3CCN(c4ccccn4)CC3)cc2[N+](=O)[O-])cc1 was read as KCNQ1 inh inactive, hERG protect -8, Kir21 block 0.59, KCNK3 inh inactive, KCNQ1 act inactive and KCNK9 inh inactive.
Screening Cc1ccc(Cn2ncc3c(NN)ncnc32)cc1 returned KCNQ1 inh inactive, hERG protect -5, Kir21 block -0.49, KCNK3 inh inactive, KCNQ1 act 15* and KCNK9 inh inactive.
For CCC1CCCCN1S(=O)(=O)c1ccc(NC(=O)c2snnc2C)cc1 (centres undefined) the results were KCNQ1 inh inactive, hERG protect -10, Kir21 block -0.92, KCNK3 inh inactive, KCNQ1 act inactive and KCNK9 inh inactive.
For COc1cc(CNCc2ccccn2)ccc1OCc1c(Cl)cccc1Cl the results were KCNQ1 inh inactive, hERG protect -1, Kir21 block -8.8*, KCNK3 inh inactive, KCNQ1 act inactive and KCNK9 inh inactive.
